Data set [1] deals with TLR4 (RAW 264.7 macrophage cells). Briefly: Nitric oxide production in RAW 264.7 macrophages, LPS-induced TLR4 activation. Format: cell-based. To be noted: 50 μM peptide, LPS 50 ng/ml. Put shortly:
(§1)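 RAW 264.7 macrophages were stimulated with the TLR-specific ligand in the presence or absence of 50 μM peptide. Nitric oxide production was the read-out of pathway activation.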

A further data set concerns BV2 cells. The experiment in a line: Cytotoxicity, trypan blue staining, BV2 cells. Format: cell-based.
A further data set deals with whole human blood. The experiment in a line: Haemolysis in whole human blood. Format: cell-based. Particulars: concentrations up to 500 μM.
A further data set concerns TLR4/MD2 complex. To be noted: previously reported; cited from earlier work.
Data set [2] has as its system rats subjected to CCI of the sciatic nerve. The experiment in a line: Chronic constriction injury. The class given is in vivo. Particulars: rat CCI; intrathecal; summary in words. Put shortly:
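Rats underwent chronic constriction injury and were tested at baseline, then on days 4 and 11 after surgery to confirm allodynia. After a pre-drug assessment, peptide was delivered intrathecally into the peri-spinal cerebrospinal fluid by the lumbar approach, at approximately 250 μM final in the intrathecal space. Vehicle was saline. Allodynia was reassessed 1, 3 and 24 h after injection.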

Data set [3] concerns the target extracellular construct (a.a. 1–632) of human TLR4 (Homo sapiens, UniProt O00206). The class given is binding. Particulars: fluorescence polarization.
In data set [4] the test system is TLR1/TLR2 (RAW 264.7 macrophage cells). Format: cell-based. To be noted: 50 μM peptide, Pam3CSK4 250 ng/ml. Put shortly: as §1
The subject of data set [5] is TLR2/TLR6 (RAW 264.7 macrophage cells). The class given is cell-based. Particulars: 50 μM peptide, PGN 50 μg/ml. The method, boiled down:
as §1

In a further data set the test system is HEK 293 cells. Briefly: Cytotoxicity, trypan blue staining, HEK 293 cells. The class given is cell-based.
For the next data set, the system named is rats. Briefly: Behavioural observation after peptide injection. The class given is in vivo, rat. To be noted: rats of the CCI test; intrathecal injection of peptide stock solutions.
The next data set concerns RAW 264.7 cells. The experiment in a line: Cytotoxicity, trypan blue staining, RAW 264.7 cells. The class given is cell-based.
In another data set the target is TLR4. Particulars: read-out: KD of full-length MD2 binding to TLR4; cited from earlier work.

Here are results for three substances from paper PMC3374877 (Chembiochem, 2011).

“Also recorded” adds a separate entry of the source. Bridges are numbered along the chain shown (N, C = ends). Where no end group is shown, it is not given here.

extracellular construct (a.a. 1–632) of human TLR4, sequence (O00206 24-632): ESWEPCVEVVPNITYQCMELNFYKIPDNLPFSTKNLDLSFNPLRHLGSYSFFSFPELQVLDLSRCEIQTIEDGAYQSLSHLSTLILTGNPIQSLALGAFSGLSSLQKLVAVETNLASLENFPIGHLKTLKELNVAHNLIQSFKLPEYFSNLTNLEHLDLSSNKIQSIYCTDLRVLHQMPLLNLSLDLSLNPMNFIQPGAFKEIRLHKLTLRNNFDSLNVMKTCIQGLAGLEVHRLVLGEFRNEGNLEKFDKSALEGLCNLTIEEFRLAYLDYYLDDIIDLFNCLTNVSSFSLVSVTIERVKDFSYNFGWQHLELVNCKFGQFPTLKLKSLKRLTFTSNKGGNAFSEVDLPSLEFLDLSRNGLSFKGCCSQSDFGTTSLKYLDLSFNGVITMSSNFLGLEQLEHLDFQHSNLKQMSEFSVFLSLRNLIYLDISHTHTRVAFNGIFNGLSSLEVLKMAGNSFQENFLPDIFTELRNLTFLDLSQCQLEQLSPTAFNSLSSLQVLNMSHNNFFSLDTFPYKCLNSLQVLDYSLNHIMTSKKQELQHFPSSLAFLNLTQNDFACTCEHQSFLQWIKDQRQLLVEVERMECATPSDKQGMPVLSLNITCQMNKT

In the case of “CRGSAAAYSFCAALAGA (disulfide 1-11 (inferred)) [MD2-III]”, in data set [1], the “inhibition of TLR4 signalling (NO production)” value is reported as “no inhibition on the TLR4 signaling; also recorded: no inhibitory effect on the TLR4 signaling”.
“CRGSDDDYSFCRALKGE (disulfide 1-11 (inferred)) [MD2-I]”: the cytotoxicity result in the data set with BV2 cells, with HEK 293 cells and with RAW 264.7 cells was “little cytotoxicity” throughout. For the same substance, the haemolysis result in the data set with whole human blood is recorded as “does not induce haemolysis”. The “inhibition of TLR4 signalling, LPS antagonism” value in the data set on TLR4/MD2 complex is given as “abolishes TLR4 signalling by antagonizing its native ligand, lipopolysaccharide (LPS), binding to the TLR4/MD2 complex”. The “suppression of neuropathic pain in vivo (summary statement)” value in [2] is recorded as “moderate potency in an animal model; also recorded: able to suppress neuropathic pain in animal models; also recorded: could suppress neuropathic pain in vivo”. In addition, in [3] (TLR4 titrated, in words), the “binding activity toward TLR4 (change in polarization)” value is on record as “robust increase”. In data set [3] (plateau upon addition of TLR4), the maximum polarization value entry is reported as “approximately 0.25”. Also, in data set [4], the “inhibition of TLR1/2 signalling (NO production)” value is on record as “negligible inhibitory effects; also recorded: without affecting other homologous TLRs”. In data set [5], the “inhibition of TLR2/TLR6 signalling (NO production)” value is recorded as “negligible inhibitory effects; also recorded: without affecting other homologous TLRs”. Moreover, the “abnormal behaviours after injection” value with rats is on record as “no abnormal behaviours were observed”. Moreover, the “inhibition of TLR4 signalling (NO production)” value in data set [1] is given as “significant reduced signals of LPS-induced TLR4 activation; also recorded: selectively inhibits the NO production induced by LPS”.
Regarding “full-length MD2: myeloid differentiation factor 2, accessory protein required for TLR4 activation”, the Kd on TLR4 is 12 nM.

By Kd is commonly meant the concentration at which binding is half-saturated.
